Screening results deposited in PubChem by several laboratories.
V-ATPase pHluor: regulators of yeast V-ATPase proton pumping, primary screen, pHLuorin cytosolic pH fluorescence | S. cerevisiae | response, % at 10 µM | 350,000 compounds, 0.37% hits; in the data active = response mostly above about 7.3%, no sharp cut-off; inactive = mostly below about 5.4%; also: actives read high
Lipid droplet: inhibitors of hepatocyte lipid droplet formation, primary screen, imaging, high-throughput imaging, BODIPY stain. AML12 mouse hepatocytes, oleate lipid droplets. inhibition, % at 6.5 µM. 240,000 compounds, 0.4% hits. AID 1656, 2009;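 active = lipid droplet intensity inhibited by at least 50%, with more than 500 cells counted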
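Technique: fluorescence imaging, 20x objective, two fields per well / Assay system: AML12 hepatocytes (mouse) / Measure: % inhibition of lipid droplet signal / Doses: 6.5 µM single-point dosing / Incubation: overnight exposure / Reagent: 100 µM oleic acid challenge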
ADAM10 inh: human ADAM10 inhibitors, primary screen, biochemical, QFRET, HTS | Disintegrin and metalloproteinase domain-containing protein 10 (Homo sapiens), O14672 | recombinant ADAM10, EDANS/DABCYL FRET peptide cleavage, 3 h | inhibition, % at 7 µM | 370,000 compounds, 0.62% hits;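 active = inhibition above a per-campaign cutoff equal to the mean of compounds falling between control-based bounds plus 3 SD, cut at about 20% in these data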
MPTP block: mitochondrial permeability transition pore inhibitors, primary screen, biochemical, isolated mouse mitochondria, absorbance | 360,000 compounds, 1.4% hits | inhibition, % at 10 µM | Ca2+ swelling absorbance, 30 min;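 active = inhibition of 50% or more, scaled per plate between neutral and stimulator controls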
ADAM17 inh: ADAM17 inhibitors, primary screen, biochemical, QFRET; recombinant ADAM17, EDANS/DABCYL FRET peptide cleavage; inhibition, % at 6.95 µM; 370,000 compounds, 0.83% hits;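 active = inhibition above the mean of compounds lying between control limits plus 3 SD, set per campaign, cut at about 8.5% in these data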
Target sequence (P78536 215-824 limits assumed): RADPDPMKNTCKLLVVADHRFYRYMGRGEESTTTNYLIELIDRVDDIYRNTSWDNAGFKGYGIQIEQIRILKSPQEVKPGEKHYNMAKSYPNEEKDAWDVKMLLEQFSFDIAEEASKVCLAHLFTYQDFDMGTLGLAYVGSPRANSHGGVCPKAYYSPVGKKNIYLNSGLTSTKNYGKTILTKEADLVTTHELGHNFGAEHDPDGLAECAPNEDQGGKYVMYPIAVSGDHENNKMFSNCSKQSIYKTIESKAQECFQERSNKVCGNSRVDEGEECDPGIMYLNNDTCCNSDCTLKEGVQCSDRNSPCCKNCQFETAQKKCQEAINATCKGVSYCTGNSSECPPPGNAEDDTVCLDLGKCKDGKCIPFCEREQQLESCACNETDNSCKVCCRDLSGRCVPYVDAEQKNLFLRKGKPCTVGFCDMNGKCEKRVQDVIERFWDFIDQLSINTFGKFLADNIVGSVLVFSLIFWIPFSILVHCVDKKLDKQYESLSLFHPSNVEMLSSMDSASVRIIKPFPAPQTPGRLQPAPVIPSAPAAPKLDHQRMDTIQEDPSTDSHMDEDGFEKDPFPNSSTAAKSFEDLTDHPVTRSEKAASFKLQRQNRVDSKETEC
aDG glyco up: activators of alpha-DG glycosylation, primary screen, uHTS, Pro5-aDG cells, AlphaScreen; alpha-DG glycosylation AlphaScreen (IIH6); 0% Pro5, 100% B10-LARGE cell signal; activation, % at 10 µM; 360,000 compounds, 0.22% hits;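 active = activation of at least 8% versus controls, or a plate z-score of at least 8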;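 also: Pro5 are CHO cells carrying HIG-tagged alpha-DG that lacks glycosylation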
ADAM10 confirm: human ADAM10 inhibitors, confirmation, biochemical, QFRET, triplicate. shares compounds with ADAM10 inh. ADAM10 QFRET peptide cleavage, EDANS fluorescence. inhibition, % at 6.95 µM. 2,100 compounds, 1% hits;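 active = inhibition above about 20% chosen separately for each screening run, limit read from the data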
ADAM17 ctr: ADAM17 inhibitors, counter-screen for ADAM10 exosite inhibitor project, biochemical, QFRET, high throughput; shares compounds with ADAM10 inh; ADAM17 QFRET peptide cleavage, EDANS fluorescence; inhibition, % at 6.95 µM; 2,100 compounds, 0.5% hits; AID 743214, 2013;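 active = mean triplicate inhibition above the solvent-only control wells' mean plus 3 SD, cut at about 12% in these data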
ADAM10 ctr: ADAM10 inhibitors, counter-screen for ADAM17 exosite inhibitor project, biochemical, FRET, human ADAM10; shares compounds with ADAM17 inh; recombinant ADAM10, EDANS/DABCYL FRET peptide cleavage, 3 h; inhibition, % at 6.95 µM; 2,900 compounds, 47% hits;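 active = mean inhibition over the triplicate runs exceeds the activity threshold set in the earlier primary screen, cut at about 20% in these data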
ADAM17 confirm: ADAM17 inhibitors, hit retest, confirmation, biochemical, QFRET peptide cleavage; shares compounds with ADAM17 inh; recombinant ADAM17, EDANS/DABCYL QFRET peptide cleavage; inhibition, % at 6.95 µM; 2,900 compounds, 65% hits;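 active = mean inhibition across replicates above the hit cutoff set in the primary screen, cut at about 8.5% in these data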
Hits are given with their value; – = inactive; · = not tested or not shown. In the library only some 3.1% were active in any assay of this set; here they are far more common.

SMILES	V-ATPase pHluor	Lipid droplet	ADAM10 inh	MPTP block	ADAM17 inh	aDG glyco up	ADAM10 confirm	ADAM17 ctr	ADAM10 ctr	ADAM17 confirm
COc1ccc(C(=O)OCC(=O)Nc2ccc(Cl)c(C(F)(F)F)c2)c(OC)c1OC	–	–	20.2	–	8.7	–	–	–	22.5	12.6
NC(=O)CC(NC(=O)c1ccc(Br)cc1)c1ccc(N2CCCCCCC2)c([N+](=O)[O-])c1 (stereo unspecified)	–	·	23	–	10	–	–	–	22	12
O=C(COC(=O)Cc1c[nH]c2ccccc12)Nc1cccc(Br)c1	–	·	26	–	11	–	–	–	–	8.9
C/C(=N\OCc1nc2ccccc2c(=O)n1/N=C/c1cc(C)cc([N+](=O)[O-])c1O)c1ccccc1	–	–	–	–	–	–	·	·	·	·
CCOC(=O)[C@@]12CN(C(=O)OC(C)(C)C)CC=C1N(Cc1ccc(OC)cc1)C(=O)[C@H]2CC(=O)N1CCCC1	·	·	–	·	–	·	·	·	·	·
Cc1cc(Cn2nc(-c3ccccc3)cc2C(=O)NCc2cccc(Br)c2)on1	–	·	37	–	11	–	–	–	24	16
CC(=O)O[C@@H]1CCC[C@@]2(C(=O)N(Cc3ccccc3)c3ccc(-c4c(C)noc4C)cc32)[C@H]1NC(=O)CCc1ccccc1	·	·	23	·	10	·	–	–	–	11
CC(C)(C)OC(=O)NCCCC[C@H](NC(=O)c1nc[nH]c1C(=O)NCc1ccc(CNC(=O)OC(C)(C)C)cc1)C(=O)OC(C)(C)C	–	–	20	–	13	–	–	–	29	15
CN(CCOC(=O)CC1C=CCC1)C1CN(Cc2cn(Cc3ccccc3Cl)nn2)S(=O)(=O)C1 (stereo unspecified)	·	·	–	·	–	·	·	·	·	·
Cc1c(C(c2cccc([N+](=O)[O-])c2O)c2c(C)n(C)n(-c3ccccc3)c2=O)c(=O)n(-c2ccccc2)n1C	–	·	–	–	–	–	·	·	·	·
Cc1ccc(NS(=O)(=O)c2cc(C(=O)Nc3cccc([N+](=O)[O-])c3)ccc2C)cc1	–	–	–	–	–	–	·	·	·	·
Cc1cccc(NC(=O)c2nc[nH]c2C(=O)N(C)Cc2ccccc2)c1	–	·	21	–	9.4	–	–	–	–	–
COc1ccc(NC(=O)CNC(=O)CC23CC4CC(CC(C4)C2)C3)c(OC)c1	–	·	–	–	–	–	·	·	·	·
Cc1ccc(S(=O)(=O)N2CCN(C(=O)COC(=O)COc3ccc(Br)cc3)CC2)c(C)c1	–	·	–	–	–	–	·	·	·	·
Cc1c(C#N)c(NC(=O)c2cccc(Cl)c2)n(Cc2ccccc2)c1C	–	–	–	–	–	–	·	·	·	·
COC(=O)[C@]12C=CCN1[C@@H](c1ccc(C(F)(F)F)cc1)c1c(c3ccccc3n1S(=O)(=O)c1ccc(C)cc1)C2	·	·	–	·	–	·	·	·	·	·
CCN(CC)S(=O)(=O)c1ccc(N2CCOCC2)c(NS(=O)(=O)c2cc(C(C)(C)C)ccc2C)c1	–	–	36.4	–	17.4	–	–	–	31.0	14.9
O=C(N[C@@H]1CCCc2c1cnn2-c1ccc(F)cc1F)c1ccccn1	·	·	–	·	–	·	·	·	·	·
COc1ccc(Nc2oc(COc3cccc(C)c3)nc2C#N)cc1	–	–	30	–	10	–	–	–	21	13
Cc1ccc(C)c(NC(=O)[C@@H]2CCCN2S(=O)(=O)c2cccc3cccnc23)c1	·	·	–	·	–	·	·	·	·	·
CCCN1C(=O)c2[nH]nc(-c3cc(Cl)c(C)cc3O)c2C1c1ccc(O)c(OC)c1 (stereo unspecified)	–	–	20.8	–	11.7	–	–	–	34.4	18.9
COc1ccc(C(=O)C2(C(=O)Nc3cc(C)cc(C)c3)CC(c3ccccn3)=NO2)cc1 (stereo unspecified)	·	·	–	·	–	·	·	·	·	·
CC(=O)CC[C@H]1CC[C@]2(CCCN(C(=O)c3ccno3)C2)O1	·	·	–	·	–	·	·	·	·	·
Cc1ccc(NS(=O)(=O)c2ccc(C)c(NC(=O)c3ccc(S(=O)(=O)N4CCCCCC4)cc3)c2)c(C)c1	–	·	23	–	8.8	–	–	–	46	24
C[C@@H]1CN([C@H](C)CO)C(=O)c2cc(NC(=O)Nc3ccc(F)cc3)ccc2O[C@@H](C)CCCCO[C@H]1CN(C)S(=O)(=O)c1ccc(Cl)cc1	·	·	32	–	13	–	–	–	34	17
SMILES	V-ATPase pHluor	Lipid droplet	ADAM10 inh	MPTP block	ADAM17 inh	aDG glyco up	ADAM10 confirm	ADAM17 ctr	ADAM10 ctr	ADAM17 confirm
COC(=O)Nc1ccc(S(=O)(=O)N2CCC(Cc3ccccc3)CC2)cc1	–	–	20	–	11	–	–	–	35	14
O=C(N/N=C/c1ccc2nccnc2c1)c1ccccc1O	·	–	–	·	–	·	·	·	·	·
C=CC(=O)Nc1cccc(Oc2cc(Cl)nc3[nH]ccc23)c1	–	·	21	–	11	–	–	–	–	10
Cc1ccc(S(=O)(=O)/N=C2/NC(=O)/C(=C\c3cc(Br)cc(Br)c3O)S2)cc1	–	–	·	–	·	–	·	·	·	·
CCc1c(C#N)c(SCCC(=O)Nc2ccc(C)cc2)nc2c1C(=O)CC(C)(C)C2	–	–	–	–	–	–	·	·	·	·
CCCCCC(=O)N1C[C@H](n2cc(-c3ccc(F)cc3)nn2)[C@@H](O)C[C@@H]1c1ccc(Cl)cc1	–	·	31	–	13	–	–	–	26	13
C/C(=N\NC(N)=O)c1ccc(-n2ccnc2)cc1	–	–	–	–	–	–	·	·	·	·
NC(CCc1ccccc1)c1csc(NC(=O)Nc2ccccc2Oc2ccccc2)n1 (stereo unspecified)	·	·	29.3	–	14.0	–	–	–	23.2	12.7
CCOC(=O)[C@]12CCCCC/C=C\1N(Cc1ccc(OC)cc1)C(=O)[C@H]2CC(=O)NCc1ccccc1	·	·	–	·	–	·	·	·	·	·
C[C@H](NC(=O)c1nc[nH]c1C(=O)NCc1ccc(CNC(=O)OC(C)(C)C)cc1)C(=O)OC(C)(C)C	–	–	–	–	–	–	·	·	·	·
C[C@@H](NCCc1ccc(O)cc1)[C@@H](O)c1ccc(O)cc1	–	·	–	–	–	–	·	·	·	·
